Measurements published in article PMC4030725 (Molecular pharmaceutics, 2013).
Where two headings read alike, the source gives them in different places. Blank lines part the entries; values can stand above or below the molecule they belong to.

Legend:
UGT1A9 = conditions: cited from earlier work
HeLa-UGT1A9 cells [1] = format: in vitro ADME, human; conditions: end of experiment
Summary of the method: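 After the efflux incubation, cells were washed twice with ice-cold HBSS, collected in HBSS and sonicated for 30 min at 4°C. Lysates were centrifuged at 15,500 rpm for 20 min. Supernatant was mixed with acetonitrile/acetic acid stop solution and glucuronides were quantified by UPLC-DAD. Protein was measured by assay kit against a BSA standard, and concentration was calculated assuming a cell volume of 4 μl/mg protein. n=3.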

BCRP = target: T1, BCRP (Homo sapiens, UniProt Q9UNQ0); experiment: BCRP-mediated efflux of flavone glucuronides from HeLa-UGT1A9 cells; format: in vitro ADME; conditions: for Log(CLint) / Vmax: BCRP-mediated glucuronide efflux, HeLa-UGT1A9 cells; for Km: efflux kinetic parameter Km, HeLa-UGT1A9 cells (Table 2, unit inferred)
T1 sequence (Q9UNQ0 1-655): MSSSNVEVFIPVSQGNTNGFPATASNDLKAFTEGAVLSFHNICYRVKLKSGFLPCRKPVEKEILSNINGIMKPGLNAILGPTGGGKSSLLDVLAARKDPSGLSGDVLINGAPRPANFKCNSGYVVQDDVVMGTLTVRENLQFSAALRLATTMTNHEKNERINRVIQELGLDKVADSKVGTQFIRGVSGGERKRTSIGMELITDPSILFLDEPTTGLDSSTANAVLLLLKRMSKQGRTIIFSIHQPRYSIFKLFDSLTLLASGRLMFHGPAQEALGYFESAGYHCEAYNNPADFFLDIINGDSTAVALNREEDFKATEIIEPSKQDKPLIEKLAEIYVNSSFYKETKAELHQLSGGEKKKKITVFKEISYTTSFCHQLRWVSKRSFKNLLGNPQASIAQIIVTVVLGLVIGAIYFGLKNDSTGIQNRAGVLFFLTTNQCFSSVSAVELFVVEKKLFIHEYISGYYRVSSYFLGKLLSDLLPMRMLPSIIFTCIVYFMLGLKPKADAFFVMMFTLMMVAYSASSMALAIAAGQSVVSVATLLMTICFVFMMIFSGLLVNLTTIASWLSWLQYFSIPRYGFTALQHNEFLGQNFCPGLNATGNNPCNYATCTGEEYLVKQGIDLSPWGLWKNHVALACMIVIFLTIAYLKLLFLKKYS
Summary of the method: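 HeLa cells stably expressing UGT1A9 were used 3 days post-seeding and washed twice with 37°C HBSS (pH 7.4). They were loaded at 37°C with a mono- or dihydroxyflavone aglycone in HBSS, diluted from a 100X DMSO/methanol (1:4) stock. Medium was sampled within the linear time range, quenched with acetonitrile/acetic acid and analysed by UPLC-DAD. Rates (pmol/min/mg protein) were fitted against intracellular glucuronide concentration; CLint = Vmax/Km. n=3.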

HeLa-UGT1A9 cells [2] = experiment: Fraction metabolized; format: in vitro ADME, human; conditions: six DHFs compared at five loading concentrations (Fig. 8A)
[3] = target: T2, Human BCRP (Arg482) membrane vesicles (Homo sapiens, UniProt Q9UNQ0); experiment: Vesicular transport of HF glucuronides in BCRP-overexpressing membrane vesicles; format: in vitro ADME; conditions: for difference in Km between membrane vesicles and HeLa-UGT1A9 cells: BCRP vesicles vs HeLa-UGT1A9 cells; for Km: efflux kinetic parameter Km, BCRP membrane vesicles (Table 2, unit inferred)
T2 sequence (Q9UNQ0 1-655): T1 sequence (Q9UNQ0 1-655)
Summary of the method: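 Inside-out human BCRP (Arg482) membrane vesicles were incubated with glucuronide substrate and 5 mM ATP, or AMP as control, in 10 mM MgCl₂/10 mM Tris-HCl (pH 7.4). The reaction was stopped with cold buffer, followed by rapid filtration through glass-fibre filters and ice-cold washes. Filters were extracted in 50% methanol with sonication, centrifuged and analysed by UPLC. ATP-dependent transport was taken as ATP minus AMP values.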

[4] = UGT1A9-mediated glucuronidation of the aglycone, ref Wu and Hu [37]
[5] = loading aglycone concentration 0.3125 μM
[6] = loading aglycone concentration 0.625 μM
[7] = loading aglycone concentration 1.25 μM
[8] = loading aglycone concentration 2.5 μM
[9] = loading aglycone concentration 5 μM
[10] = loading aglycone concentration 10 μM
[11] = loading aglycone concentration 15 μM
[12] = loading aglycone concentration 20 μM

Compound: O=c1cc(-c2ccccc2O)oc2ccccc12 [2′HF, 2′-Hydroxyflavone]
Km (UGT1A9; [4]): 0.4 µM | Log(CLint)′ (UGT1A9; [4]): 2.27 | Vmax′ (UGT1A9; [4]): 74.4 pmol/mg/min

Compound: O=c1c(O)c(-c2ccccc2O)oc2ccccc12 [3,2′DHF, 3,2′-Dihydroxyflavone]
Km (UGT1A9; [4]): 0.67 µM | Log(CLint)′ (UGT1A9; [4]): 1.89 | Vmax′ (UGT1A9; [4]): 52 pmol/mg/min

Compound: O=c1c(O)c(-c2cccc(O)c2)oc2ccccc12 [3,3′ DHF, 3,3′-Dihydroxyflavone]
Km (UGT1A9; [4]): 0.11 µM | Log(CLint)′ (UGT1A9; [4]): 4.44 | Vmax′ (UGT1A9; [4]): 3100 pmol/mg/min

Compound: O=c1c(O)c(-c2ccc(O)cc2)oc2ccccc12 [3,4′DHF, 3,4′-Dihydroxyflavone]
Km (UGT1A9; [4]): 0.13 µM | Vmax′ (UGT1A9; [4]): 1800 pmol/mg/min

Intracellular Con. of DHFs-3-O-G (HeLa-UGT1A9 cells [1]; [5]): 2.67 ± 0.09 µM | Intracellular Con. of DHFs-3-O-G (HeLa-UGT1A9 cells [1]; [6]): 14.27 ± 2.00 µM | Intracellular Con. of HFs-G or DHFs-3-O-G (HeLa-UGT1A9 cells [1]; [7]): 71.15 ± 6.11 µM | Intracellular Con. of HFs-G or DHFs-3-O-G (HeLa-UGT1A9 cells [1]; [8]): 241.60 ± 26.10 µM | Intracellular Con. of HFs-G or DHFs-3-O-G (HeLa-UGT1A9 cells [1]; [9]): 645.32 ± 5.81 µM | Intracellular Con. of HFs-G or DHFs-3-O-G (HeLa-UGT1A9 cells [1]; [10]): 715.62 ± 31.7 µM | Log(CLint) (BCRP): 0.38 | Vmax (BCRP): 86.0 ± 5.4 pmol/mg/min
Compound: O=C(O)[C@H]1O[C@@H](Oc2c(-c3ccc(O)cc3)oc3ccccc3c2=O)[C@H](O)[C@@H](O)[C@@H]1O [3,4′DHF-3-O-G]

Compound: O=c1c(O)c(-c2ccccc2)oc2cccc(O)c12 [3,5 DHF, 3,5-Dihydroxyflavone]
fmet (HeLa-UGT1A9 cells [2]): least sensitive to the rising concentration | Km (UGT1A9; [4]): 0.25 µM | Log(CLint)′ (UGT1A9; [4]): 3.88 | Vmax′ (UGT1A9; [4]): 1900 pmol/mg/min

Intracellular Con. of DHFs-3-O-G (HeLa-UGT1A9 cells [1]; [5]): 2.28 ± 0.68 µM | Intracellular Con. of DHFs-3-O-G (HeLa-UGT1A9 cells [1]; [6]): 4.82 ± 0.02 µM | Intracellular Con. of HFs-G or DHFs-3-O-G (HeLa-UGT1A9 cells [1]; [7]): 14.70 ± 2.60 µM | Intracellular Con. of HFs-G or DHFs-3-O-G (HeLa-UGT1A9 cells [1]; [8]): 53.48 ± 3.45 µM | Intracellular Con. of HFs-G or DHFs-3-O-G (HeLa-UGT1A9 cells [1]; [9]): 242.98 ± 9.46 µM | Intracellular Con. of HFs-G or DHFs-3-O-G (HeLa-UGT1A9 cells [1]; [10]): 416.65 ± 12.34 µM | Log(CLint) (BCRP): 0.72 | Vmax (BCRP): 67.3 ± 6.2 pmol/mg/min
Compound: O=C(O)[C@H]1O[C@@H](Oc2c(-c3ccccc3)oc3cccc(O)c3c2=O)[C@H](O)[C@@H](O)[C@@H]1O [3,5DHF-3-O-G]

Compound: O=c1c(O)c(-c2ccccc2)oc2ccc(O)cc12 [3,6DHF, 3,6-Dihydroxyflavone]
fmet (HeLa-UGT1A9 cells [2]): highest fmet value at all tested concentration | Km (UGT1A9; [4]): 0.62 µM | Log(CLint)′ (UGT1A9; [4]): 4.34 | Vmax′ (UGT1A9; [4]): 13000 pmol/mg/min

Compound: O=c1c(O)c(-c2ccccc2)oc2cc(O)ccc12 [3,7DHF(3-OH), 3,7-Dihydroxyflavone]
Km (UGT1A9; [4]): 0.22 µM | Log(CLint)′ (UGT1A9; [4]): 4.32 | Vmax′ (UGT1A9; [4]): 4600 pmol/mg/min

Compound: O=c1c(O)c(-c2ccccc2)oc2ccccc12 [3HF, 3-Hydroxyflavone]
Km (UGT1A9; [4]): 0.3 µM | Log(CLint)′ (UGT1A9; [4]): 3.84 | Vmax′ (UGT1A9; [4]): 2100 pmol/mg/min

difference in Km between membrane vesicles and HeLa-UGT1A9 cells [3]: approximately 3 fold | Km [3]: 29 µM | Intracellular Con. of HFs-G or DHFs-3-O-G (HeLa-UGT1A9 cells [1]; [7]): 7.14 ± 3.02 µM | Intracellular Con. of HFs-G or DHFs-3-O-G (HeLa-UGT1A9 cells [1]; [8]): 38.56 ± 8.36 µM | Intracellular Con. of HFs-G or DHFs-3-O-G (HeLa-UGT1A9 cells [1]; [9]): 206.98 ± 12.39 µM | Intracellular Con. of HFs-G or DHFs-3-O-G (HeLa-UGT1A9 cells [1]; [10]): 335.57 ± 41.55 µM | Intracellular Con. of HFs-G (HeLa-UGT1A9 cells [1]; [11]): 356.82 ± 94.04 µM | Intracellular Con. of HFs-G (HeLa-UGT1A9 cells [1]; [12]): 280.60 ± 28.78 µM | Log(CLint) (BCRP): 1.23 | Vmax (BCRP): 165.6 ± 10.1 pmol/mg/min | Km (BCRP): 9.7 µM
Compound: O=C(O)[C@H]1O[C@@H](Oc2c(-c3ccccc3)oc3ccccc3c2=O)[C@H](O)[C@@H](O)[C@@H]1O [3HF-G]

Compound: O=c1cc(-c2cccc(O)c2)oc2ccccc12 [3′HF, 3′-Hydroxyflavone]
Km (UGT1A9; [4]): 2.02 µM | Log(CLint)′ (UGT1A9; [4]): 2.66 | Vmax′ (UGT1A9; [4]): 926 pmol/mg/min

Compound: O=c1cc(-c2ccc(O)cc2)oc2ccccc12 [4′HF, 4′-Hydroxyflavone]
Km (UGT1A9; [4]): 1.46 µM | Log(CLint)′ (UGT1A9; [4]): 1.83 | Vmax′ (UGT1A9; [4]): 98.7 pmol/mg/min

Compound: O=c1cc(-c2ccccc2)oc2cccc(O)c12 [5HF, 5-Hydroxyflavone]
Vmax′ (UGT1A9; [4]): 118 pmol/mg/min | CLint′(Vmax′/ Km′) (UGT1A9): 123 µL/min/mg | Km (UGT1A9): 0.96 µM | Log(CLint)′ (UGT1A9): 2.09

difference in Km between membrane vesicles and HeLa-UGT1A9 cells [3]: > 10 fold | Km [3]: 2.9 µM | Intracellular Con. of HFs-G or DHFs-3-O-G (HeLa-UGT1A9 cells [1]; [7]): 31.03 ± 0.44 µM | Intracellular Con. of HFs-G or DHFs-3-O-G (HeLa-UGT1A9 cells [1]; [8]): 47.98 ± 3.91 µM | Intracellular Con. of HFs-G or DHFs-3-O-G (HeLa-UGT1A9 cells [1]; [9]): 72.86 ± 2.26 µM | Intracellular Con. of HFs-G or DHFs-3-O-G (HeLa-UGT1A9 cells [1]; [10]): 94.74 ± 11.70 µM | Intracellular Con. of HFs-G (HeLa-UGT1A9 cells [1]; [11]): 18.32 ± 6.47 µM | Intracellular Con. of HFs-G (HeLa-UGT1A9 cells [1]; [12]): 235.51 ± 14.96 µM | Log(CLint) (BCRP): 0.77 | Vmax (BCRP): 283.4 ± 20.0 pmol/mg/min | Km (BCRP): 48.5 µM
Compound: O=C(O)[C@H]1O[C@@H](Oc2cccc3oc(-c4ccccc4)cc(=O)c23)[C@H](O)[C@@H](O)[C@@H]1O [5HF-G]

Compound: O=c1cc(-c2ccccc2)oc2ccc(O)cc12 [6HF, 6-Hydroxyflavone]
Km (UGT1A9; [4]): 2.27 µM | Log(CLint)′ (UGT1A9; [4]): 1.53 | Vmax′ (UGT1A9; [4]): 76.1 pmol/mg/min

Compound: O=c1cc(-c2ccccc2)oc2cc(O)ccc12 [7HF, 7-Hydroxyflavone]
Km (UGT1A9; [4]): 3.59 µM | Log(CLint)′ (UGT1A9; [4]): 3.13 | Vmax′ (UGT1A9; [4]): 4895 pmol/mg/min
